According to ChEMBL document CHEMBL1153373, “Effect of ring size on conformation and biological activity of cyclic cationic antimicrobial peptides” (J Med Chem, 2009):
In brackets after ≈: the same amount, converted by molar mass. Square brackets hold non-standard residues; d marks the D form. Peptide text beside a SMILES is read from it. Orn = NCCC[C@H](N)C(=O)O

How the values were obtained:
[1] = Therapeutic index, ratio of hemolytic activity in human RBC to MIC for Enterobacter cloacae; settings: human red blood cells (RBC), read-out: TI
[2] = Therapeutic index, ratio of hemolytic activity in human RBC to MIC for Serratia marcescens; settings: human red blood cells (RBC), read-out: TI
[3] = Therapeutic index, ratio of hemolytic activity in human RBC to MIC for Candida albicans; settings: human red blood cells (RBC), read-out: TI
[4] = Therapeutic index, ratio of hemolytic activity in human RBC to MIC for Pseudomonas aeruginosa; settings: human red blood cells (RBC), read-out: TI
Pseudomonas aeruginosa = assay: Antimicrobial activity against Pseudomonas aeruginosa after 24 hrs by standard microtiter dilution method; format: functional
Candida albicans = assay: Antimicrobial activity against Candida albicans after 24 hrs by standard microtiter dilution method; format: functional
In short: (§1)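 Fungal MICs were determined by standard microtitre dilution, taken as the lowest peptide concentration inhibiting growth after 24 h incubation at 37 °C.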

Staphylococcus aureus = assay: Antimicrobial activity against Staphylococcus aureus after 24 hrs by standard microtiter dilution method; format: functional
[5] = system: Acinetobacter calcoaceticus; assay: Antimicrobial activity against Acinetobacter calcoaceticus after 24 hrs by standard microtiter dilution method; format: functional
[6] = Toxicity in human RBC assessed as fold reduction in hemolytic activity at 100 ug/ml after 24 hrs relative to control; format: cell-based; settings: erythrocyte
Klebsiella pneumoniae = assay: Antimicrobial activity against Klebsiella pneumoniae after 24 hrs by standard microtiter dilution method; format: functional
Streptococcus pyogenes = assay: Antimicrobial activity against Streptococcus pyogenes after 24 hrs by standard microtiter dilution method; format: functional
Serratia marcescens = assay: Antimicrobial activity against Serratia marcescens after 24 hrs by standard microtiter dilution method; format: functional
Cryptococcus neoformans = assay: Antimicrobial activity against Cryptococcus neoformans after 24 hrs by standard microtiter dilution method; format: functional; in short: as §1
[7] = Therapeutic index, ratio of hemolytic activity in human RBC to MIC for Stenotrophomonas maltophilia; settings: human red blood cells (RBC), read-out: TI
[8] = Therapeutic index, ratio of hemolytic activity in human RBC to MIC for Klebsiella pneumoniae; settings: human red blood cells (RBC), read-out: TI
[9] = system: Stenotrophomonas maltophilia; assay: Antimicrobial activity against Stenotrophomonas maltophilia after 24 hrs by standard microtiter dilution method; format: functional
Streptococcus pneumoniae = assay: Antimicrobial activity against Streptococcus pneumoniae after 24 hrs by standard microtiter dilution method; format: functional
[10] = Therapeutic index, ratio of hemolytic activity in human RBC to MIC for Enterococcus faecalis; settings: human red blood cells (RBC), read-out: TI
[11] = Therapeutic index, ratio of hemolytic activity in human RBC to MIC for Corynebacterium jeikeium; settings: human red blood cells (RBC), read-out: TI
Enterococcus faecalis = assay: Antimicrobial activity against Enterococcus faecalis after 24 hrs by standard microtiter dilution method; format: functional
[12] = Therapeutic index, ratio of hemolytic activity in human RBC to MIC for Escherichia coli; settings: human red blood cells (RBC), read-out: TI
[13] = Therapeutic index, ratio of hemolytic activity in human RBC to MIC for Staphylococcus aureus; settings: human red blood cells (RBC), read-out: TI
[14] = Toxicity in human RBC assessed as hemolytic activity at 100 ug/ml after 24 hrs relative to control; format: cell-based, Erythrocyte; settings: human red blood cells (RBC), read-out: Activity
In short: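 Human erythrocytes in saline were exposed to peptide at 100 µg/mL for 24 h at 37 °C. Result is expressed as percent hemolysis.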

Streptococcus mitis = assay: Antimicrobial activity against Streptococcus mitis after 24 hrs by standard microtiter dilution method; format: functional
[15] = Therapeutic index, ratio of hemolytic activity in human RBC to MIC for Acinetobacter calcoaceticus; settings: human red blood cells (RBC), read-out: TI
Corynebacterium jeikeium = assay: Antimicrobial activity against Corynebacterium jeikeium after 24 hrs by standard microtiter dilution method; format: functional
[16] = Therapeutic index, ratio of hemolytic activity in human RBC to MIC for Streptococcus pyogenes; settings: human red blood cells (RBC), read-out: TI
[17] = system: Staphylococcus epidermidis; assay: Antimicrobial activity against Staphylococcus epidermidis after 24 hrs by standard microtiter dilution method; format: functional
Escherichia coli = assay: Antimicrobial activity against Escherichia coli after 24 hrs by standard microtiter dilution method; format: functional
[18] = Therapeutic index, ratio of hemolytic activity in human RBC to MIC for Cryptococcus neoformans; settings: human red blood cells (RBC), read-out: TI
Enterobacter cloacae = assay: Antimicrobial activity against Enterobacter cloacae after 24 hrs by standard microtiter dilution method; format: functional
[19] = Therapeutic index, ratio of hemolytic activity in human RBC to MIC for Staphylococcus epidermidis; settings: human red blood cells (RBC), read-out: TI
[20] = Therapeutic index, ratio of hemolytic activity in human RBC to MIC for Streptococcus pneumoniae; settings: human red blood cells (RBC), read-out: TI
[21] = Therapeutic index, ratio of hemolytic activity in human RBC to MIC for Streptococcus mitis; settings: human red blood cells (RBC), read-out: TI

| MIC (Klebsiella pneumoniae) [µg/mL] | MIC (Cryptococcus neoformans) [µg/mL] | SMILES | selectivity ratio [1] | selectivity ratio [2] | selectivity ratio [3] | selectivity ratio [4] | MIC (Pseudomonas aeruginosa) [µg/mL] | MIC (Candida albicans) [µg/mL] | MIC (Staphylococcus aureus) [µg/mL] | MIC [5] [µg/mL] | Activity [6] | MIC (Streptococcus pyogenes) [µg/mL] | MIC (Serratia marcescens) [µg/mL] | selectivity ratio [7] | MIC [9] [µg/mL] | MIC (Streptococcus pneumoniae) [µg/mL] | selectivity ratio [11] | MIC (Enterococcus faecalis) [µg/mL] | MIC (Streptococcus mitis) [µg/mL] | MIC [17] [µg/mL] | further results |
| --- | --- | --- | --- | --- | --- | --- | --- | --- | --- | --- | --- | --- | --- | --- | --- | --- | --- | --- | --- | --- | --- |
|  |  | CC(C)C[C@@H]1NC(=O)[C@H](CCCCN)NC(=O)[C@H](C(C)C)NC(=O)[C@@H]2CCCN2C(=O)[C@@H](Cc2ccc(O)cc2)NC(=O)[C@H](CC(C)C)NC(=O)[C@H](CCCCN)NC(=O)[C@H](C(C)C)NC(=O)[C@H](CCCCN)NC(=O)[C@H](CC(C)C)NC(=O)[C@@H]2CCCN2C(=O)[C@@H](Cc2ccc(O)cc2)NC(=O)[C@H](CCCCN)NC1=O (cyclo(VKLK[dY]PLKVKL[dY]P)) | 4 | 2 |  |  |  |  |  |  |  |  |  |  |  |  |  |  |  |  |  |
| 128 (≈ 76.6 µM) | 2 (≈ 1.2 µM) | CC(C)C[C@@H]1NC(=O)[C@H](CCCCN)NC(=O)[C@H](C(C)C)NC(=O)[C@@H]2CCCN2C(=O)[C@@H](Cc2ccc(O)cc2)NC(=O)[C@H](CC(C)C)NC(=O)[C@H](CCCCN)NC(=O)[C@H](C(C)C)NC(=O)[C@H](CCCCN)NC(=O)[C@H](CC(C)C)NC(=O)[C@@H]2CCCN2C(=O)[C@@H](Cc2ccc(O)cc2)NC(=O)[C@H](C(C)C)NC(=O)[C@H](CCCCN)NC1=O (cyclo(KLKV[dY]PLKVKL[dY]PV)) |  |  | 2 | 2 | 64 (≈ 38.3 µM) | 64 (≈ 38.3 µM) | 32 (≈ 19.2 µM) | 16 (≈ 9.58 µM) | 1 | 1 (≈ 0.599 µM) | 256 (≈ 153 µM) | 2 |  |  |  |  |  |  |  |
| 32 (≈ 26.6 µM) | 1 (≈ 0.832 µM) | CC(C)C[C@@H]1NC(=O)[C@H](CCCCN)NC(=O)[C@H](C(C)C)NC(=O)[C@@H]2CCCN2C(=O)[C@@H](Cc2ccc(O)cc2)NC(=O)[C@H](CC(C)C)NC(=O)[C@H](CCCCN)NC(=O)[C@H](C(C)C)NC(=O)[C@@H]2CCCN2C(=O)[C@@H](Cc2ccc(O)cc2)NC1=O (cyclo(KL[dY]PVKL[dY]PV)) |  |  |  | 1 |  |  |  |  | 1 |  |  |  | 16 (≈ 13.3 µM) | 1 (≈ 0.832 µM) | 100 | 2 (≈ 1.66 µM) | 1 (≈ 0.832 µM) | 2 (≈ 1.66 µM) | selectivity ratio [18]: 100; selectivity ratio [20]: 100; selectivity ratio [21]: 100 |

| SMILES | MIC (Klebsiella pneumoniae) [µg/mL] | MIC (Cryptococcus neoformans) [µg/mL] | selectivity ratio [1] | selectivity ratio [2] | selectivity ratio [3] | selectivity ratio [4] | MIC (Pseudomonas aeruginosa) [µg/mL] | MIC (Candida albicans) [µg/mL] | MIC (Staphylococcus aureus) [µg/mL] | MIC [5] [µg/mL] | Activity [6] | MIC (Streptococcus pyogenes) [µg/mL] | MIC (Serratia marcescens) [µg/mL] | selectivity ratio [7] | MIC [9] [µg/mL] | MIC (Streptococcus pneumoniae) [µg/mL] | selectivity ratio [11] | MIC (Enterococcus faecalis) [µg/mL] | MIC (Streptococcus mitis) [µg/mL] | MIC [17] [µg/mL] | further results |
| --- | --- | --- | --- | --- | --- | --- | --- | --- | --- | --- | --- | --- | --- | --- | --- | --- | --- | --- | --- | --- | --- |
| CC(C)C[C@@H]1NC(=O)[C@H](CCCN)NC(=O)[C@H](C(C)C)NC(=O)[C@@H]2CCCN2C(=O)[C@@H](Cc2ccccc2)NC(=O)[C@H](CC(C)C)NC(=O)[C@H](CCCN)NC(=O)[C@H](C(C)C)NC(=O)[C@@H]2CCCN2C(=O)[C@@H](Cc2ccccc2)NC1=O [GRAMICIDIN S] (cyclo(L[dF]PV[Orn]L[dF]PV[Orn])) | 16 (≈ 14 µM) | 1 (≈ 0.876 µM) | 3 | 0.3 | 12 | 3 | 32 (≈ 28 µM) | 8 (≈ 7.01 µM) | 2 (≈ 1.75 µM) | 8 (≈ 7.01 µM) | 1 | 0.5 (≈ 0.438 µM) | 256 (≈ 224 µM) | 12 | 8 (≈ 7.01 µM) | 1 (≈ 0.876 µM) | 25 | 2 (≈ 1.75 µM) | 0.5 (≈ 0.438 µM) | 2 (≈ 1.75 µM) | selectivity ratio [8]: 6; selectivity ratio [10]: 50; selectivity ratio [12]: 6; selectivity ratio [13]: 50; hemolysis at 24 h, 100 ug/ml [14]: 100%; selectivity ratio [15]: 12; MIC (Corynebacterium jeikeium): 4 µg/mL (≈ 3.5 µM); selectivity ratio [16]: 200; MIC (Escherichia coli): 16 µg/mL (≈ 14 µM); selectivity ratio [18]: 100; MIC (Enterobacter cloacae): 32 µg/mL (≈ 28 µM); selectivity ratio [19]: 50; selectivity ratio [20]: 100; selectivity ratio [21]: 200 |
